ChEMBL document CHEMBL1128561, “Inhibition of uridine phosphorylase: synthesis and structure-activity relationships of aryl-substituted 5-benzyluracils and 1-[(2-hydroxyethoxy)methyl]-5-benzyluracils” (J Med Chem, 1995)

Key:
Uridine phosphorylase 1 [1] = molecular target: T1, Uridine phosphorylase 1 (Mus musculus, UniProt P52624); assay: Inhibition of uridine phosphorylase (UrdPase) from murine liver.
Outline: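 Murine liver UrdPase; uridine converted to uracil over 30 min at 37 °C, with enzyme set to give 10% conversion uninhibited. Stopped by 1 min at 100 °C. Uridine and uracil separated by TLC (chloroform:methanol:acetic acid 90:5:5).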

[2] = molecular target: Uridine phosphorylase 1 (Mus musculus) (UniProt P52624); assay: The compound was tested for inhibition of uridine phosphorylase (UrdPase) from murine liver at 5 uM of concentration
Sequence of Uridine phosphorylase 1 (Mus musculus) (P52624 whole entry, looked up): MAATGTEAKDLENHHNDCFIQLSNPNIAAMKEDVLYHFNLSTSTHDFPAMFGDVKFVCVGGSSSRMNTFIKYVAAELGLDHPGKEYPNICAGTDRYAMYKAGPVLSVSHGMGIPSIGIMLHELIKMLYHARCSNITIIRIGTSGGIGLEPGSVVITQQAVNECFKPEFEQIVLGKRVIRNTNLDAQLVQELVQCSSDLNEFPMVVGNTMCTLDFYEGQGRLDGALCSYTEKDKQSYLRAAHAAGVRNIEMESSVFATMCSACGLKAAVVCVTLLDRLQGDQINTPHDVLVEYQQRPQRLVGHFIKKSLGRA

[3] = molecular target: Uridine phosphorylase 1 (Mus musculus) (UniProt P52624); assay: The compound was tested for inhibition of uridine phosphorylase (UrdPase) from murine liver at 10 uM of concentration
Uridine phosphorylase 1 [4] = molecular target: T1, Uridine phosphorylase 1; assay: The compound was tested for inhibition of uridine phosphorylase (UrdPase) from murine liver Value refers to activity for apparent Ki value

T1 sequence (P52624 whole entry): as the sequence (P52624 whole entry, looked up) above

With `O=c1[nH]cc(Cc2ccc([N+](=O)[O-])cc2)c(=O)[nH]1` the IC50 (Uridine phosphorylase 1 [1]) was 5.9 µM.
`O=c1[nH]cc(Cc2ccc3c(c2)OCO3)c(=O)[nH]1` showed an IC50 (Uridine phosphorylase 1 [1]) of 13.6 µM.
In the case of `COc1ccc(Cc2cnc(O)nc2O)cc1`, the IC50 (Uridine phosphorylase 1 [1]) is reported as 66.5 µM.
For `COc1ccc(Cc2c[nH]c(=O)[nH]c2=O)cc1OC`, the IC50 (Uridine phosphorylase 1 [1]) was 129 µM.
`Oc1ncc(Cc2cccc(OCc3ccccc3)c2)c(O)n1` gave an inhibition [2] of 15%.
With `O=c1[nH]cc(Cc2cccc(OCCCC(F)(F)F)c2)c(=O)[nH]1` the IC50 (Uridine phosphorylase 1 [1]) was 13 µM.
Work on `CCCOc1cccc(Cc2cn(COCCO)c(=O)[nH]c2=O)c1` yielded an IC50 (Uridine phosphorylase 1 [1]) of 0.047 µM.
`Oc1ncc(Cc2ccc(C(F)(F)F)cc2)c(O)n1` was tested, and the inhibition [3] was 16%.
`COc1cccc(Cc2cn(COCCO)c(=O)[nH]c2=O)c1` was tested, and the Ki (Uridine phosphorylase 1 [4]) was 1.86 µM.
